Results taken from ChEMBL document CHEMBL1125890, “Synthesis, calcium-channel-blocking activity, and antihypertensive activity of 4-(diarylmethyl)-1-[3-(aryloxy)propyl]piperidines and structurally related compounds” (J Med Chem, 1991).

Tests used:
[1] = test system: Rattus norvegicus; assay: Antihypertensive activity expressed as change in mean arterial blood pressure (MABP) in spontaneously hypertensive rats (SHR), at 3-6h after 30 mg/kg oral administration; assay type: functional, Artery
How it was run: (§1)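 Adult male SHR, catheter implanted in carotid artery or abdominal aorta under anesthesia at least 24 h before dosing. Baseline pressure recorded 1-1.5 h. Compound given orally at 30 mg/kg as solution or suspension in 0.5% Tween 80/distilled H2O (v/v) or other vehicle. MABP read at 0.5, 1, 1.5, 2, 3, 4, 5 and 6 h. Average percent change from predose calculated per period. Paired one-tailed t test, p < 0.05. n = 3-6 rats unless noted.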

[2] = species on record: Oryctolagus cuniculus; assay: Calcium channel-blocking activity by determined by ability to antagonize calcium-induced contractions of isolated rabbit aortic strips; assay type: functional; conditions: Aorta, read-out: pA2 (converted)
How it was run: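 Rabbit aortic strips were bathed in turn in CaCl2-containing buffer, CaCl2-free buffer, then depolarizing (KCl) CaCl2-free buffer. Cumulative CaCl2 addition induced contractions, recorded with force-displacement transducers. Responses were compared without and with 1–100 nM test compound. pA2 was calculated by the Van Rossum method from at least three tissues.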

[3] = test system: Rattus norvegicus; assay: Antihypertensive activity expressed as change in mean arterial blood pressure (MABP) in spontaneously hypertensive rats (SHR),at 0.5-2h after 30 mg/kg oral administration; assay type: functional, Artery; how it was run: as §1

SMILES | Change [1] [%] | Kb [2] [µM] | Change [3] [%]
COc1cc(C(C)=O)ccc1OCCCN1CCC(CC(C#N)(c2ccc(F)cc2)c2ccc(F)cc2)C1 (centres undefined) | -7 | 0.01 | 3
Fc1ccc(C(c2ccc(F)cc2)N2CCN(C/C=C/c3ccccc3)CC2)cc1 [FLUNARIZINE] | -1 | 0.00501 | -1
COc1cc(C(C)=O)ccc1OCCCN1CCC(C(c2ccc(F)cc2)c2ccccn2)CC1 (centres undefined) | 3 | 0.158 | -3
